Screens from PubChem BioAssay.
Rows were chosen to be rich in hits. Some 2.1% of all compounds tested hit in one or more screens of this group.
Runt-CBFb FRET = blocks binding of human RUNX1 Runt domain to CBFb; Cerulean-Runt/Venus-CBFb FRET ratio 530/480, 1 h; inhibition, % at 20 µM; Q01196+Q13951; actives 0.46% (n = 220,000);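 active means inhibition over about 50% at 20 µM in the single-dose screen, limit read from the data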;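 further: 0% = DMSO wells and 100% = excess unlabeled CBFb competitor control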
Target sequence (Q01196 whole entry, looked up, the tested form may be a part): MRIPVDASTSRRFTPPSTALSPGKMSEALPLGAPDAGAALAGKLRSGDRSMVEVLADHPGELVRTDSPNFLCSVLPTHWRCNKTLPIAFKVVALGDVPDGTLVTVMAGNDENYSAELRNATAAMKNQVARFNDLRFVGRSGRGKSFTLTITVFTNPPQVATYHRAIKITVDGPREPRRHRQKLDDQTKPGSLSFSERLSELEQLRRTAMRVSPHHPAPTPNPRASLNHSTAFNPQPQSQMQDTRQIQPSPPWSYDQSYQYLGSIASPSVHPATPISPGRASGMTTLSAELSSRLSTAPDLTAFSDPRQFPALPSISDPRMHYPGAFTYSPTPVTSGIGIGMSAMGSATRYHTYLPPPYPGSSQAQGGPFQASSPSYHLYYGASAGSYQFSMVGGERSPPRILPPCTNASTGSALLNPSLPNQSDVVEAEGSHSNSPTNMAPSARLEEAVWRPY
Target sequence (Q13951 whole entry, looked up, the tested form may be a part): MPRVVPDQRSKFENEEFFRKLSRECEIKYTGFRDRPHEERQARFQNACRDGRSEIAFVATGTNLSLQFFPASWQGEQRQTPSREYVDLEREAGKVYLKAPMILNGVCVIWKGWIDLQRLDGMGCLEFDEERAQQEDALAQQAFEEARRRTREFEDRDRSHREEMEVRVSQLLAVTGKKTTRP
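test system = Cerulean-tagged RUNX1 Runt domain (FRET donor) fusion protein | reagent = Venus-CBFb binding partner, 100 nM | incubation = protein complex preformed 1 h, compound exposure 1 h, room temperature, dark | detection = FRET fluorescence | read-out basis = loss of energy transfer signal | controls = 5 µM unlabeled CBFb as full-inhibition high control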
FAS-TE inh = FAS thioesterase (human) inhibition | AID 602261 | inhibition, % at 15 µM | actives 0.67% (n = 360,000) | P49327 | recombinant FAS-TE, OMFH fluorogenic substrate, fluorescence endpoint;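 active means compounds whose normalised, plate-corrected inhibition of enzyme fluorescence in the single-dose primary screen is 50% or more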;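 further: 0% = DMSO with enzyme and 100% = substrate without enzyme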
Runt-SMMHC FRET = Runt domain-CBFb-SMMHC interaction inhibition | actives 0.74% (n = 220,000) | AID 1434 | inhibition, % at 20 µM | Cerulean-Runt/Venus-CBFb-SMMHC FRET ratio 530/480, 1 h | Q01196+Q13951;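 active means mean inhibition across duplicate retests at 20 µM reaching about 50%, limit read from the data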;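 further: 0% = DMSO wells and 100% = wells with excess untagged CBFb-SMMHC; inhibitors lower the FRET ratio by blocking Runt binding to CBFb-SMMHC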
Calpain2 inh = blocks pig calpain II enzyme activity. inhibition, % at 16 µM. purified calpain II, fluorogenic peptide substrate, 30 min. actives 0.37% (n = 220,000);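 active means inhibition above about 50%, limit read from the data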
RanGTP-Imp inh = inhibitors of RanGTP-importin-beta interaction, primary screen, biochemical, FRET, CFP-Ran, YFP-importin-beta, homogeneous | cell-free CFP-Ran/YFP-importin-beta FRET ratio | inhibition, % (test concentration not listed) | actives 1.1% (n = 300,000);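 active means more than half of the replicate wells show a fall in the fluorescence ratio signal beyond about 16%, limit read from the data, passing the limit was not always enough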;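 further: 0% = DMSO wells and 100% = Ran loaded with GDP instead of GTP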
Active calls of the source: *; i = inactive; ? = inconclusive; nt = no result shown.

SMILES | Runt-CBFb FRET | FAS-TE inh | Runt-SMMHC FRET | Calpain2 inh | RanGTP-Imp inh
CN1CCc2c(sc(NC(=O)CS(=O)(=O)c3ccc(F)cc3)c2C(N)=O)C1 | nt | -8 | nt | nt | 163*
Cc1ccc(C(=O)N2CC(=O)NC(=O)C2)cc1 | nt | -3 | nt | nt | 1
CC1c2ccccc2N(S(=O)(=O)c2ccccc2)C1C (centres undefined) | nt | 17 | nt | nt | nt
CCC(=O)Oc1ccc2c(c1)O/C(=C\c1ccco1)C2=O | -114 | -6 | 81* | -211 | -21
O=C(c1cc2cc([N+](=O)[O-])ccc2s1)N1CCOCC1 | 1 | -1 | 0 | 11 | 1
Cc1cc(C(C#N)c2ccc(Cl)cc2)c(Cl)cc1NC(=O)c1cc(I)cc(I)c1O (centres undefined) | nt | 57* | nt | nt | -2
C=CCOC(=O)C1=C(C)OC(N)=C(C#N)C1c1ccc2c(c1)OCO2 (centres undefined) | 0 | 5 | 5 | -10 | 25*
CCCN(CCC)c1ccc(/C=C/c2ccc3cc(OCC)ccc3n2)cc1 | -20 | -6 | 82 | 10 | 21*
O=C(Nc1cccc(NC(=O)c2cc([N+](=O)[O-])ccc2Cl)n1)c1cc([N+](=O)[O-])ccc1Cl | nt | 57* | nt | nt | 8
COc1ccc(C(=O)NCC(C)(C)SCc2c(C)cc(C)cc2C)cc1 | -3 | 25 | 0 | 56* | 2
O=C(O)/C=C/c1coc2ccccc2c1=O | 2 | -12 | 3 | 15 | 35*
COc1ccc(CN(C)C(=O)CNC(=O)c2sc3ccccc3c2Cl)c(OC)c1 | nt | 18 | nt | nt | nt
CCOc1ccc2nc3cc(NCc4ccc(OC)cc4)ccc3c(N)c2c1 | nt | -47 | nt | nt | 27*
CC1(C)CC(=O)C2=C(C1)N(CCN1CCOCC1)C1=C(C(=O)CC(C)(C)C1)C2c1ccc(Cl)cc1 | 77* | -3 | 88* | -313 | 127*
Cc1cc(NCCCO)n2c(nc3ccccc32)c1C#N | 10 | 2 | 39 | i | 56*
CSc1nc(O)c(C(c2ccc(O)cc2)c2c(O)nc(SC)[nH]c2=O)c(=O)[nH]1 | nt | -6 | nt | nt | -3
CN(C)Cc1c(O)c(Cl)cc2c3c(c(=O)oc12)CCCC3 | 88* | -4 | 59* | i | 43*
Cc1ccccc1NC(=S)NCCC(c1ccccc1)c1ccccc1 | -3 | 20 | 0 | 78* | 2
CCOc1ccc(S(=O)(=O)Nc2cc(S(=O)(=O)N3CCOCC3)ccc2OC)cc1 | nt | -4 | nt | nt | nt
Cc1ccccc1-n1c(=O)cc(N2CCN(C(=O)c3ccco3)CC2)[nH]c1=O | nt | -5 | -2 | 9 | 1
CN1CCC(OC(=O)c2cc3cc(Br)ccc3oc2=O)CC1 | nt | -8 | nt | nt | -3
O=C(CCC1CCCCC1)NCCN1C2=NC[C@H](Cc3ccc(O)cc3)N2C[C@H]1Cc1ccc(O)cc1 | 0 | -2 | -6 | 17 | 16*
Cc1cccn2c(=O)c3cc(C(=O)NC4CCCCCC4)sc3nc12 | nt | 6 | nt | nt | 19*
CCOC(=O)N1CCC(NC(=O)C(CC(C)C)NC(=O)C2CCCCC2)CC1 (centres undefined) | 0 | -7 | 2 | 0 | 2
O=C(NCCCN1CCOCC1)C1CCN(S(=O)(=O)c2cccc(Cl)c2Cl)CC1 | nt | -5 | nt | nt | nt
SMILES | Runt-CBFb FRET | FAS-TE inh | Runt-SMMHC FRET | Calpain2 inh | RanGTP-Imp inh
C[C@H](CO)N1C[C@H](C)[C@H](CN(C)C(=O)Nc2cccc3ccccc23)Oc2c(NC(=O)c3ccc(-c4nccs4)cc3)cccc2C1=O | nt | 8 | nt | nt | nt
O=C(Nc1cc2c(=O)n(-c3ccc(Oc4ccccc4)cc3)ccc2oc1=O)c1ccccc1 | 21 | -7 | 62* | -12 | ?
CC(=O)c1ccc(-c2ccc(C(=O)N3CCN(c4ccc(F)cc4)CC3)o2)cc1 | -3 | 23 | -1 | 68* | -1
O=C(Oc1c(CN2CCOCC2)cc(Cl)c2cccnc12)c1ccccc1F | -1 | 3 | 4 | 1 | 33*
CCN(CC)S(=O)(=O)c1ccc(N2CCOCC2)c(NC(=O)c2cccc3c(=O)c(C)c(-c4ccccc4)oc23)c1 | nt | 36 | nt | nt | 0
CC1(C(=O)N2CCCCC2)CCN1C(=O)C1(c2ccccc2)CC1 (centres undefined) | nt | -9 | nt | nt | nt
Nc1n[nH]c2cc(=O)n(-c3ccc(Cl)cc3)nc12 | 18 | -9 | 54* | -48 | 77*
CCN1CCN(C(=O)CS(=O)(=O)Cc2nc(-c3ccc(C)cc3)oc2C)CC1 | 0 | -5 | -1 | 3 | 3
O=C(CNC(=S)N(Cc1ccccc1)Cc1ccccc1F)NCc1ccccc1 | -1 | 20 | 0 | 54* | -2
